According to article PMC9279720 (Acta Pharmaceutica Sinica. B, 2021):

Tests used:
[1] = molecular target: T1, pUL89-C (Human cytomegalovirus, UniProt P16732); test: In vitro pUL89-C endonuclease assay; assay type: biochemical, HCMV; settings: read-out: Endonuclease inhibition (%) at 20 μmol/L
T1 sequence (P16732 418-674 limits assumed): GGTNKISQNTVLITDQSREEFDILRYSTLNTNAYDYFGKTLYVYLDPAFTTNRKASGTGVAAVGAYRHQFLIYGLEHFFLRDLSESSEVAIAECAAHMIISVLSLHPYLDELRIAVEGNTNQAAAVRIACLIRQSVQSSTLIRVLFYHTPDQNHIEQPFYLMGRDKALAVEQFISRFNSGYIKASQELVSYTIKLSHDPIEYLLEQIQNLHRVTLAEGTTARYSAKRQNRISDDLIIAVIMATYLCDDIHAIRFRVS

[2] = test system: HCMV ADCREGFP; test: HCMV replication assay; assay type: cell-based, Human cytomegalovirus (HCMV); settings: for SI (selectivity index, CC50/EC50): CC50 (HFF) / EC50 (HCMV); for Antiviral activity/potency in words: concentrations up to 50 μmol/L
[3] = Cell viability assay; assay type: cell-based; settings: human, HFF cells (no virus)
[4] = Microsomal stability assay, human liver microsomes; assay type: in vitro ADME; settings: for half-life at 1 μmol/L: human, liver microsomes, pH 7.4; for Microsomal stability in words: species not told apart in the sentence (human and mouse in Table 3)
In short: (§1)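 Test compound (1 μmol/L final) incubated at 37 °C with liver microsomes (human or CD-1 mouse; 0.5 mg/mL protein) and 1 mmol/L MgCl2 in 0.1 mol/L potassium phosphate, pH 7.4. Reaction started with NADPH (1 mmol/L final); a no-NADPH control and a verapamil positive control were run alongside. Samples taken up to 60 min and quenched in acetonitrile/0.1% formic acid. Half-life determined by LC/MS/MS.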

[5] = Microsomal stability assay, mouse liver microsomes; assay type: in vitro ADME; settings: CD-1, mouse, pH 7.4
In short: as §1

[6] = Plasma stability assay, human plasma; assay type: in vitro ADME; settings: for half-life at 1 μmol/L: human, plasma, pH 7.4; for Plasma stability in words: species not told apart in the sentence (human and mouse in Table 3)
In short: (§2)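 Test compound (1 μmol/L final) incubated at 37 °C in human or CD-1 mouse plasma diluted to 80% with 0.1 mol/L potassium phosphate, pH 7.4. Aliquots taken at time points up to […], quenched with acetonitrile/0.1% formic acid and centrifuged at 4 °C. Percent remaining and half-life determined by LC/MS/MS.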

[7] = Parallel artificial membrane permeability assay; assay type: in vitro ADME; settings: for Papp at 5 h, 2 μmol/L: PAMPA
In short: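 Pre-coated lipid PAMPA plate system. Donor wells held test compound at 2 μmol/L in DPBS; acceptor wells held blank DPBS. Incubated 5 h at 25 °C without agitation. Donor and acceptor concentrations measured by LC/MS/MS. Pe calculated from an equilibrium-concentration equation (filter area 0.3 cm2). Compounds classed as high or low permeability at a cutoff of 1.5 × 10−6 cm/s.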

[8] = test system: HCMV ADCREGFP; test: Time of addition assay; assay type: cell-based, Human cytomegalovirus (HCMV); settings: 5 × EC50, added at indicated times post infection
In short: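 HFFs seeded at 1.75 × 10^4 cells/well, grown 24 h in DMEM/10% FBS/1% P/S, then inoculated at MOI 0.01. Cells were held in DMEM with 5% FBS, 1% P/S and 0.5% DMSO until compound was added. GFP intensity was read after lysis; triplicate-well means were normalized to DMSO.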

[9] = test system: HCMV ADCREGFP; test: Compound withdrawal assay; assay type: cell-based, Human cytomegalovirus (HCMV); settings: 5 × EC50, removed at indicated times, read at 168 h
In short: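 HFFs in DMEM/5% FBS, inoculated with the virus at MOI 0.01 for 2 h before compound or 0.5% DMSO was added. At each withdrawal time, wells were washed twice in PBS and refed with 0.5% DMSO medium. Cells were lysed in Tris/DTT/Triton buffer and GFP read at ex/em 495/515 nm. Triplicate-well means.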

[10] = Plasma stability assay, mouse plasma; assay type: in vitro ADME, mouse (CD-1); settings: CD-1, mouse, pH 7.4
In short: as §2

[11] = test system: HFF cells; test: Cell viability assay; assay type: cell-based; settings: for Cytotoxicity in words: HFFs

Row | Compound | inhibition at 20 µM [1] [%] | SI (selectivity index, CC50/EC50) [2] | CC50 at 168 h [3] [µM] | further results
1 | O=C(NCc1cccc(F)c1)c1cn(Cc2ccc(F)cc2)cc(O)c1=O [Compound 8f] | 7 | 4.0 | 3.9 ± 1.8 | 
2 | O=C(NCc1ccccc1F)c1cn(Cc2ccc(F)cc2)cc(O)c1=O [Compound 8e] | 6 | 3.6 | 5.8 ± 2.1 | 
3 | O=C(NCc1ccc(F)cc1F)c1cn(Cc2ccccc2)cc(O)c1=O [Compound 13] | 6 | >50 | > 50 | half-life at 1 μmol/L [4]: 1.7 ± 0.197 h; Microsomal stability in words [4]: good; half-life at 1 μmol/L [5]: 0.895 ± 0.00667 h; half-life at 1 μmol/L [6]: > 24 h; Plasma stability in words [6]: excellent; PAMPA permeability class [7]: high permeability; Papp at 5 h, 2 μmol/L [7]: 9.1 ± 1.1 ×10⁻⁶ cm/s; Time of addition, result in words [8]: active similar to, or possibly later than, LTV; Compound withdrawal, result in words [9]: viral replication recovered similarly to GCV; half-life at 1 μmol/L [10]: > 24 h
4 | N#Cc1ccc(CNC(=O)c2cn(Cc3ccc(F)cc3)cc(O)c2=O)c(F)c1 [Compound 8r] | 5 | >42 | > 50 | 
5 | CC1(C)OB(c2ccc(NC(=O)c3cn(Cc4ccc(F)cc4)cc(O)c3=O)cc2)OC1(C)C [Compound 9c] | 7 | >17 | > 50 | Antiviral activity/potency in words [2]: decreased potency; Cytotoxicity in words [11]: no cytotoxicity
6 | O=C(NCc1c(F)cccc1Cl)c1cn(Cc2ccc(F)cc2)cc(O)c1=O [Compound 8p] | 5 |  |  | viability at 168 h, 50 μmol/L [3]: ~50%; Cytotoxicity in words [11]: cytostatic but not a cytotoxic effect; Metabolic activity compared to DMSO (MTS assay) ([11]; across all compound concentrations 0.2–50 μmol/L): approximately 50%
7 | O=C(NCc1cc(F)c(F)cc1F)c1cn(Cc2ccc(F)cc2)cc(O)c1=O [Compound 8v] | 5 | 8.1 | 5.7 ± 2 | 
8 | O=C(NCc1ccc(Cl)cc1F)c1cn(Cc2ccc(F)cc2)cc(O)c1=O [Compound 8k] | 14 | 4.4 | 2.4 ± 0.07 | 
9 | CN(Cc1ccc(F)cc1F)C(=O)c1cn(Cc2ccc(F)cc2)cc(O)c1=O [Compound 11] | 6 | 8.6 | 12 ± 4.9 | 
10 | CC(NC(=O)c1cn(Cc2ccc(F)cc2)cc(O)c1=O)c1ccc(F)cc1F (centres unmarked) [Compound 10] | 5 | >94 | > 50 | 
11 | Cc1cc(CNC(=O)c2cn(Cc3ccc(F)cc3)cc(O)c2=O)ccc1F [Compound 8s] | 6 | 10 | 10 ± 5.4 | 
12 | Nc1nc(O)c2ncn(COC(CO)CO)c2n1 [Compound 1, ganciclovir, reference compound] |  | >50 | > 50 | 
13 | O=C(NCc1ccccc1)c1cn(Cc2ccc(F)cc2)cc(O)c1=O [Compound 8d] | 9 | 4.7 | 7.1 ± 6.4 | 
14 | O=C(NCc1ccc(Br)cc1F)c1cn(Cc2ccc(F)cc2)cc(O)c1=O [Compound 8q] | 9 | >41 | > 25 | 
15 | O=C(NCc1ccc(F)cc1F)c1c[nH]cc(O)c1=O [Compound 15] | 7 | >6.3 | > 50 | 
16 | COc1cccc(N2CCN(C3=Nc4c(F)cccc4[C@H](CC(=O)O)N3c3cc(C(F)(F)F)ccc3OC)CC2)c1 [LTV, letermovir, reference compound] |  |  |  | Compound withdrawal, result in words [9]: the viral infection rebounded quickly compared to GCV
17 | O=C(NCCc1ccc(F)cc1F)c1cn(Cc2ccc(F)cc2)cc(O)c1=O [Compound 12] | 10 | >116 | > 50 | half-life at 1 μmol/L [4]: 0.668 ± 0.03 h; Microsomal stability in words [4]: good; half-life at 1 μmol/L [5]: 0.433 ± 0.0167 h; half-life at 1 μmol/L [6]: > 24 h; Plasma stability in words [6]: excellent; PAMPA permeability class [7]: high permeability; Papp at 5 h, 2 μmol/L [7]: 4.5 ± 0.9 ×10⁻⁶ cm/s; Time of addition, result in words [8]: inhibit viral replication at a stage between when GCV and LTV are active; Compound withdrawal, result in words [9]: inhibit a step in viral replication between LTV and GCV; half-life at 1 μmol/L [10]: > 24 h
18 | O=C(NCc1ccc(C(F)(F)F)cc1F)c1cn(Cc2ccc(F)cc2)cc(O)c1=O [Compound 8u] | 3 | >46 | > 25 | 
19 | O=C(NCc1ccc(F)cc1F)c1cn(Cc2ccc(F)cc2)ccc1=O [Compound 17] | 5 | >7.6 | > 50 | 
20 | O=C(NCc1ccc(F)cc1F)c1cn(C2CC2)cc(O)c1=O [Compound 14] | 7 | >5.2 | > 25 | 
21 | O=C(Nc1ccc(F)cc1)c1cn(Cc2ccc(F)cc2)cc(O)c1=O [Compound 9b] | 9 | 6.4 | 5.6 ± 1.3 | 
22 | O=C(NCc1ccc(F)c(Cl)c1)c1cn(Cc2ccc(F)cc2)cc(O)c1=O [Compound 8n] | 5 | 6.3 | 3.9 ± 2.3 | 
23 | CCOC(=O)c1cn(Cc2ccc(F)cc2)ccc1=O [Compound 42] | 7 |  | > 50 | Antiviral activity/potency in words [2]: no antiviral activity
24 | O=C(NCc1ccc(F)cc1)c1cn(Cc2ccc(F)cc2)cc(O)c1=O [Compound 8b] | 7 | 8.2 | 6.4 ± 3.7 | 
